Measurements: ChEMBL document CHEMBL4400530, “Synthesis and structure-activity relationship studies of water-soluble β-cyclodextrin-glycyrrhetinic acid conjugates as potential anti-influenza virus agents” (Eur J Med Chem, 2019)
Values after ≈ are worked out from the molar mass of the structure shown. Active and inactive are the calls of the source. No cut-off for these calls is given here.

Key:
Human gammaherpesvirus 4 = assay: Antiviral activity against EBV infected in human Raji cells assessed as reduction in viral genome copy numbers by qRT-PCR analysis; type: functional, organism-based; conditions: human gammaherpesvirus 4, Raji
MDCK = assay: Cytotoxicity against MDCK cells assessed as effect on cell viability at 50 uM measured after 36 hrs by CellTiter-Glo assay; type: cell-based, Canis lupus familiaris; conditions: dog
How it was run: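 MDCK cells (1 × 10⁴ per well) left to adhere 24 h at 37 °C, 5% CO₂. Medium then replaced with fresh medium containing compound at 50 μM, in triplicate. Controls received medium with 1% DMSO. Plates incubated 36 h at 37 °C, 5% CO₂, then viability read by CellTiter-Glo luminescence.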

Influenza A virus = assay: Antiviral activity against Influenza A virus (A/WSN/33(H1N1)) infected in MDCK cells assessed as reduction in virus-induced cytopathic effect at 50 uM after 40 hrs by CellTiter-Glo assay; type: functional, organism-based; conditions: A/WSN/1933(H1N1)
How it was run: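 MDCK cells seeded, grown overnight, then infected with A/WSN/33 (H1N1) at MOI 0.1 in DMEM with 1% FBS, 2 μg/mL TPCK-treated trypsin and test compound (final DMSO 1%). Compounds screened at a single 50 μM concentration. Incubation 40 h, then viability read by CellTiter-Glo luminescence. Oseltamivir positive control, DMSO negative control. Virus stock titres determined in MDCK cells by Reed and Muench.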

[1] = Lipophilicity, log P of the compound; type: physicochemical; conditions: octanol/water
How it was run: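 Calculated value (AlogP, Ghose and Crippen octanol–water partition coefficient at 25 °C), computed in silico rather than measured.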

[2] = Solubility of the compound in water; type: physicochemical; conditions: buffer

Structure (SMILES): CC1(C)[C@@H](O[C@H]2O[C@H](C(=O)O)[C@@H](O)[C@H](O)[C@H]2O[C@@H]2O[C@H](C(=O)O)[C@@H](O)[C@H](O)[C@H]2O)CC[C@]2(C)[C@H]3C(=O)C=C4[C@@H]5C[C@@](C)(C(=O)O)CC[C@]5(C)CC[C@@]4(C)[C@]3(C)CC[C@@H]12 [GLYCYRRHIZIN]
- EC50 (Human gammaherpesvirus 4): 30 µM

Structure (SMILES): CC(=O)OC[C@H]1O[C@@H]2O[C@H]3[C@H](OC(C)=O)[C@@H](OC(C)=O)[C@@H](O[C@H]4[C@H](OC(C)=O)[C@@H](OC(C)=O)[C@@H](O[C@H]5[C@H](OC(C)=O)[C@@H](OC(C)=O)[C@@H](O[C@H]6[C@H](OC(C)=O)[C@@H](OC(C)=O)[C@@H](O[C@H]7[C@H](OC(C)=O)[C@@H](OC(C)=O)[C@@H](O[C@H]8[C@H](OC(C)=O)[C@@H](OC(C)=O)[C@@H](O[C@H]1[C@H](OC(C)=O)[C@H]2OC(C)=O)O[C@@H]8COC(C)=O)O[C@@H]7COC(C)=O)O[C@@H]6COC(C)=O)O[C@@H]5Cn1cc(COCCOCCNC(=O)[C@@]2(C)CC[C@]5(C)CC[C@]6(C)C(=CC(=O)[C@@H]7[C@@]8(C)CC[C@H](O)C(C)(C)[C@@H]8CC[C@]76C)[C@@H]5C2)nn1)O[C@@H]4COC(C)=O)O[C@@H]3COC(C)=O
- Activity (MDCK): Non-Toxic
- Activity (Influenza A virus): Active

Structure (SMILES): CC(=O)OC[C@H]1O[C@@H]2O[C@H]3[C@H](OC(C)=O)[C@@H](OC(C)=O)[C@@H](O[C@H]4[C@H](OC(C)=O)[C@@H](OC(C)=O)[C@@H](O[C@H]5[C@H](OC(C)=O)[C@@H](OC(C)=O)[C@@H](O[C@H]6[C@H](OC(C)=O)[C@@H](OC(C)=O)[C@@H](O[C@H]7[C@H](OC(C)=O)[C@@H](OC(C)=O)[C@@H](O[C@H]8[C@H](OC(C)=O)[C@@H](OC(C)=O)[C@@H](O[C@H]1[C@H](OC(C)=O)[C@H]2OC(C)=O)O[C@@H]8COC(C)=O)O[C@@H]7COC(C)=O)O[C@@H]6COC(C)=O)O[C@@H]5Cn1cc(COCCOCCOCCOCCNC(=O)[C@@]2(C)CC[C@]5(C)CC[C@]6(C)C(=CC(=O)[C@@H]7[C@@]8(C)CC[C@H](O)C(C)(C)[C@@H]8CC[C@]76C)[C@@H]5C2)nn1)O[C@@H]4COC(C)=O)O[C@@H]3COC(C)=O
- Activity (MDCK): Non-Toxic
- Activity (Influenza A virus): Active

Structure (SMILES): CC1(C)[C@@H](O)CC[C@]2(C)[C@H]3C(=O)C=C4[C@@H]5C[C@@](C)(C(=O)O)CC[C@]5(C)CC[C@@]4(C)[C@]3(C)CC[C@@H]12 [ENOXOLONE]
- EC50 (Human gammaherpesvirus 4): 4 µM
- logP [1]: 6.75
- solubility [2]: 10.6 µg/mL (≈ 22.5 µM)

Structure (SMILES): CC1(C)[C@@H](OCc2cn(C[C@H]3O[C@@H]4O[C@H]5[C@H](O)[C@@H](O)[C@@H](O[C@H]6[C@H](O)[C@@H](O)[C@@H](O[C@H]7[C@H](O)[C@@H](O)[C@@H](O[C@H]8[C@H](O)[C@@H](O)[C@@H](O[C@H]9[C@H](O)[C@@H](O)[C@@H](O[C@H]%10[C@H](O)[C@@H](O)[C@@H](O[C@H]3[C@H](O)[C@H]4O)O[C@@H]%10CO)O[C@@H]9CO)O[C@@H]8CO)O[C@@H]7CO)O[C@@H]6CO)O[C@@H]5CO)nn2)CC[C@]2(C)[C@H]3C(=O)C=C4[C@@H]5C[C@@](C)(C(=O)O)CC[C@]5(C)CC[C@@]4(C)[C@]3(C)CC[C@@H]12
- Activity (MDCK): Non-Toxic
- Activity (Influenza A virus): Active

Structure (SMILES): CC(=O)OC[C@H]1O[C@@H]2O[C@H]3[C@H](OC(C)=O)[C@@H](OC(C)=O)[C@@H](O[C@H]4[C@H](OC(C)=O)[C@@H](OC(C)=O)[C@@H](O[C@H]5[C@H](OC(C)=O)[C@@H](OC(C)=O)[C@@H](O[C@H]6[C@H](OC(C)=O)[C@@H](OC(C)=O)[C@@H](O[C@H]7[C@H](OC(C)=O)[C@@H](OC(C)=O)[C@@H](O[C@H]8[C@H](OC(C)=O)[C@@H](OC(C)=O)[C@@H](O[C@H]1[C@H](OC(C)=O)[C@H]2OC(C)=O)O[C@@H]8COC(C)=O)O[C@@H]7COC(C)=O)O[C@@H]6COC(C)=O)O[C@@H]5Cn1cc(CN2CCN(CCNC(=O)[C@@]5(C)CC[C@]6(C)CC[C@]7(C)C(=CC(=O)[C@@H]8[C@@]9(C)CC[C@H](O)C(C)(C)[C@@H]9CC[C@]87C)[C@@H]6C5)CC2)nn1)O[C@@H]4COC(C)=O)O[C@@H]3COC(C)=O
- Activity (MDCK): Non-Toxic
- Activity (Influenza A virus): inactive

Structure (SMILES): CC1(C)[C@@H](O)CC[C@]2(C)[C@H]3C(=O)C=C4[C@@H]5C[C@@](C)(C(=O)NCCOCCOCCOCCOCCOCCOCc6cn(C[C@H]7O[C@@H]8O[C@H]9[C@H](O)[C@@H](O)[C@@H](O[C@H]%10[C@H](O)[C@@H](O)[C@@H](O[C@H]%11[C@H](O)[C@@H](O)[C@@H](O[C@H]%12[C@H](O)[C@@H](O)[C@@H](O[C@H]%13[C@H](O)[C@@H](O)[C@@H](O[C@H]%14[C@H](O)[C@@H](O)[C@@H](O[C@H]7[C@H](O)[C@H]8O)O[C@@H]%14CO)O[C@@H]%13CO)O[C@@H]%12CO)O[C@@H]%11CO)O[C@@H]%10CO)O[C@@H]9CO)nn6)CC[C@]5(C)CC[C@@]4(C)[C@]3(C)CC[C@@H]12
- Activity (MDCK): Non-Toxic
- Activity (Influenza A virus): Active

Structure (SMILES): CC1(C)[C@@H](O)CC[C@]2(C)[C@H]3C(=O)C=C4[C@@H]5C[C@@](C)(C(=O)NCCOCCOCCOCCOCc6cn(C[C@H]7O[C@@H]8O[C@H]9[C@H](O)[C@@H](O)[C@@H](O[C@H]%10[C@H](O)[C@@H](O)[C@@H](O[C@H]%11[C@H](O)[C@@H](O)[C@@H](O[C@H]%12[C@H](O)[C@@H](O)[C@@H](O[C@H]%13[C@H](O)[C@@H](O)[C@@H](O[C@H]%14[C@H](O)[C@@H](O)[C@@H](O[C@H]7[C@H](O)[C@H]8O)O[C@@H]%14CO)O[C@@H]%13CO)O[C@@H]%12CO)O[C@@H]%11CO)O[C@@H]%10CO)O[C@@H]9CO)nn6)CC[C@]5(C)CC[C@@]4(C)[C@]3(C)CC[C@@H]12
- Activity (MDCK): Non-Toxic
- Activity (Influenza A virus): Active

Structure (SMILES): CC(=O)OC[C@H]1O[C@@H]2O[C@H]3[C@H](OC(C)=O)[C@@H](OC(C)=O)[C@@H](O[C@H]4[C@H](OC(C)=O)[C@@H](OC(C)=O)[C@@H](O[C@H]5[C@H](OC(C)=O)[C@@H](OC(C)=O)[C@@H](O[C@H]6[C@H](OC(C)=O)[C@@H](OC(C)=O)[C@@H](O[C@H]7[C@H](OC(C)=O)[C@@H](OC(C)=O)[C@@H](O[C@H]8[C@H](OC(C)=O)[C@@H](OC(C)=O)[C@@H](O[C@H]1[C@H](OC(C)=O)[C@H]2OC(C)=O)O[C@@H]8COC(C)=O)O[C@@H]7COC(C)=O)O[C@@H]6COC(C)=O)O[C@@H]5Cn1cc(CNC(=O)[C@@]2(C)CC[C@]5(C)CC[C@]6(C)C(=CC(=O)[C@@H]7[C@@]8(C)CC[C@H](O)C(C)(C)[C@@H]8CC[C@]76C)[C@@H]5C2)nn1)O[C@@H]4COC(C)=O)O[C@@H]3COC(C)=O
- Activity (MDCK): Non-Toxic
- Activity (Influenza A virus): Active

Structure (SMILES): CC(=O)OC[C@H]1O[C@@H]2O[C@H]3[C@H](O)[C@@H](O)[C@@H](O[C@H]4[C@H](O)[C@@H](O)[C@@H](O[C@H]5[C@H](O)[C@@H](O)[C@@H](O[C@H]6[C@H](O)[C@@H](O)[C@@H](O[C@H]7[C@H](O)[C@@H](O)[C@@H](O[C@H]8[C@H](O)[C@@H](O)[C@@H](O[C@H]1[C@H](O)[C@H]2O)O[C@@H]8CO)O[C@@H]7CO)O[C@@H]6CO)O[C@@H]5CO)O[C@@H]4Cn1cc(COCCOCCNC(=O)[C@@]2(C)CC[C@]4(C)CC[C@]5(C)C(=CC(=O)[C@@H]6[C@@]7(C)CC[C@H](O)C(C)(C)[C@@H]7CC[C@]65C)[C@@H]4C2)nn1)O[C@@H]3COC(C)=O
- Activity (MDCK): Non-Toxic
- Activity (Influenza A virus): Active

Structure (SMILES): CC(=O)OC[C@H]1O[C@@H]2O[C@H]3[C@H](OC(C)=O)[C@@H](OC(C)=O)[C@@H](O[C@H]4[C@H](OC(C)=O)[C@@H](OC(C)=O)[C@@H](O[C@H]5[C@H](OC(C)=O)[C@@H](OC(C)=O)[C@@H](O[C@H]6[C@H](OC(C)=O)[C@@H](OC(C)=O)[C@@H](O[C@H]7[C@H](OC(C)=O)[C@@H](OC(C)=O)[C@@H](O[C@H]8[C@H](OC(C)=O)[C@@H](OC(C)=O)[C@@H](O[C@H]1[C@H](OC(C)=O)[C@H]2OC(C)=O)O[C@@H]8COC(C)=O)O[C@@H]7COC(C)=O)O[C@@H]6COC(C)=O)O[C@@H]5Cn1cc(COCCNC(=O)[C@@]2(C)CC[C@]5(C)CC[C@]6(C)C(=CC(=O)[C@@H]7[C@@]8(C)CC[C@H](O)C(C)(C)[C@@H]8CC[C@]76C)[C@@H]5C2)nn1)O[C@@H]4COC(C)=O)O[C@@H]3COC(C)=O
- Activity (MDCK): Non-Toxic
- Activity (Influenza A virus): Active

Structure (SMILES): CC1(C)[C@@H](O)CC[C@]2(C)[C@H]3C(=O)C=C4[C@@H]5C[C@@](C)(C(=O)NCCOCc6cn(C[C@H]7O[C@@H]8O[C@H]9[C@H](O)[C@@H](O)[C@@H](O[C@H]%10[C@H](O)[C@@H](O)[C@@H](O[C@H]%11[C@H](O)[C@@H](O)[C@@H](O[C@H]%12[C@H](O)[C@@H](O)[C@@H](O[C@H]%13[C@H](O)[C@@H](O)[C@@H](O[C@H]%14[C@H](O)[C@@H](O)[C@@H](O[C@H]7[C@H](O)[C@H]8O)O[C@@H]%14CO)O[C@@H]%13CO)O[C@@H]%12CO)O[C@@H]%11CO)O[C@@H]%10CO)O[C@@H]9CO)nn6)CC[C@]5(C)CC[C@@]4(C)[C@]3(C)CC[C@@H]12
- Activity (MDCK): Non-Toxic
- Activity (Influenza A virus): Active
